{
  "source": "paper PMC6263940",
  "about": "(Nature chemical biology, 2018)",
  "key": {"ABHD12 [1]": {"molecular_target": "T1, ABHD12 (Mus musculus, UniProt Q99LR1)", "T1 sequence (Q99LR1 1-398)": "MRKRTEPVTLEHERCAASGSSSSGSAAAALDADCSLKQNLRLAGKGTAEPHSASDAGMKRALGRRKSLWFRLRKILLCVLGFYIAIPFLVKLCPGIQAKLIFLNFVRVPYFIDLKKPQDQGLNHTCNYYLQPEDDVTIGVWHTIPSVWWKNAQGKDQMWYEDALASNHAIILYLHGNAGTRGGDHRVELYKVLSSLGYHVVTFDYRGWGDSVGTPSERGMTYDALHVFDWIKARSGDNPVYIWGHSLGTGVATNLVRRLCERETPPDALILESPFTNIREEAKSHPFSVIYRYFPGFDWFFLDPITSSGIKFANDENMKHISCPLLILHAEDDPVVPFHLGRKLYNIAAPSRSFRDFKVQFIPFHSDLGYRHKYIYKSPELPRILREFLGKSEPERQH", "assay": "Lyso-PS hydrolysis assay with membrane lysates of ABHD12-transfected cells", "type": "biochemical", "how_it_was_run": "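Membrane lysate of ABHD12-transfected cells in DPBS incubated with 17:1 lyso-PS (100 μM final) for 20 min at 37 °C. Quenched in 2:1 CHCl₃/MeOH with 15:0 FFA internal standard. Activity is the LC-MS 17:1 FFA/15:0 FFA peak-area ratio minus mock-transfected membrane activity. IC50 fitted as log(inhibitor) vs normalized response.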"}, "ABHD12 [2]": {"molecular_target": "T2, ABHD12 (Homo sapiens, UniProt Q8N2K0)", "T2 sequence (Q8N2K0 1-398)": "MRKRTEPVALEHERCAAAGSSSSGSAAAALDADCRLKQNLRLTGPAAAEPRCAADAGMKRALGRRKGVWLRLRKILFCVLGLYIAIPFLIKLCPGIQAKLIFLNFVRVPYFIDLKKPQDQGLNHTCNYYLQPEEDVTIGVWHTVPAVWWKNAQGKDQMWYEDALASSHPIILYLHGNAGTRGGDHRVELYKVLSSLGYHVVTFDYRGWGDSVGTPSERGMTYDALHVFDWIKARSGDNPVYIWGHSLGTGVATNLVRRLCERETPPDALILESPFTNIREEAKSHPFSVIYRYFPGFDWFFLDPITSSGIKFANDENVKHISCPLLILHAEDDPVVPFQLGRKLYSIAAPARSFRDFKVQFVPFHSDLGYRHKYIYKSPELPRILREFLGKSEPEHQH", "type": "cell-based", "how_it_was_run": "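THP-1 cells (6 million in 10 mL) given test compound (1–1000 nM) or DMSO for 4 h at 37 °C, 5% CO₂, then washed twice in ice-cold DPBS. Membrane proteome incubated with 17:1 lyso-PS (100 μM final), 20 min, 37 °C. Readout is the LC-MS 17:1 FFA/15:0 FFA ratio minus the JJH350 (10 μM)-treated membrane background. IC50 fitted as log(inhibitor) vs normalized response.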"}, "serine hydrolases": {"system": "serine hydrolases", "assay": "ABPP of brain serine hydrolase activities from treated mice", "type": "in vivo, mouse", "settings": "gel- and MS-based ABPP, more than 65 other serine hydrolases quantified", "how_it_was_run": "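Mice dosed i.p. with test compound (30 mg/kg) or vehicle and killed after 4 h (isoflurane, then cervical dislocation). Brain membrane serine hydrolase activities quantified by MS-based ABPP. Each protein's value is the mean of median peptide ratios (treated vs vehicle) ± SEM, from n = 4 or 3 independent samples per compound.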"}, "LCMV clone 13": {"system": "LCMV clone 13", "settings": "mouse, in vivo"}},
  "data": [
    {"smiles": "FC(F)(F)Oc1ccc(Oc2ccnc(N3CCC(NC(=S)Nc4cccnc4)CC3)c2Cl)c(Cl)c1", "note": "[DO264, N-3-pyridyl-N’-(1-[3-chloro-4-{2-chloro-4-(trifluoromethoxy)phenoxy}pyridine-2-yl]piperidin-4-yl)thiourea]", "values": [
      {"measurement": "time dependence of ABHD12 inhibition", "setting": "ABHD12 [1]; 30-45 min or no preincubation, ABHD12-transfected HEK293T lysate 0.2 mg/mL", "value": "did not show time-dependent inhibition"},
      {"measurement": "ABHD12 activity after dilution of inhibitor-treated lysates", "setting": "ABHD12 [1]; ABHD12-transfected HEK293T lysates, preincubated 20 min, diluted five-fold", "value": "recovery of ABHD12 activity"},
      {"measurement": "IC50", "setting": "ABHD12 [2]", "value": 26, "unit": "nM"},
      {"measurement": "selectivity for ABHD12 in vivo", "setting": "serine hydrolases", "value": "excellent selectivity"},
      {"measurement": "pathological response to Cl13 infection, in comparison to (S)-DO271", "setting": "LCMV clone 13", "value": "heightened pathology"},
      {"measurement": "pro-inflammatory chemokines in BALF compared to control group", "setting": "LCMV clone 13", "value": "increases"},
      {"measurement": "total protein in bronchoalveolar lavage fluid (BALF) compared to control group", "setting": "LCMV clone 13", "value": "increases"},
      {"measurement": "fraction of treated ABHD12(−/−) mice that died prior to sacrifice at day 10", "setting": "LCMV clone 13; ip, 30 mg/kg", "value": "30-40%"}
    ]}
  ]
}
